# APJ agonist = agonists of human APJ apelin receptor; CHO-K1 APJ PathHunter beta-arrestin, luminescence; 0% DMSO wells, 100% apelin; activation, % at 20 µM; 330,000 tested, 0.11% active; AID 2520;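 active means activation more than six SD over the plate average, tested at 20 µM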;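 further: 0% = DMSO alone and 100% = apelin-13 at 10 nM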
# Target sequence (P35414 whole entry, looked up): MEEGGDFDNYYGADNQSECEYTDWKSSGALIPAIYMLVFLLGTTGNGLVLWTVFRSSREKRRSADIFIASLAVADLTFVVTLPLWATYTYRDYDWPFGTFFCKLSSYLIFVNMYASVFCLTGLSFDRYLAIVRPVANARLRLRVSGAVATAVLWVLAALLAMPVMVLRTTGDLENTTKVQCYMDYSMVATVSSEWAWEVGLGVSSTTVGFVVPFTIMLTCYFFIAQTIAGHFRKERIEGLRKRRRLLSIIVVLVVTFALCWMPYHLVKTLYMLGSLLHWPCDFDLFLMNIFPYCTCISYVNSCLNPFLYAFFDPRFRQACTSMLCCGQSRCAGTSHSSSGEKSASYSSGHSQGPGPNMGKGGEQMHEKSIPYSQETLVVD
#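 Assay system – PathHunter CHO-K1 APJ (AGTRL-1) beta-arrestin reporter cells · Compound – one dose, 20 µM compound, 1% DMSO · Timing – compound 90 min 25 °C, reagent 1 h · Measured by – luminescence from split beta-galactosidase complementation, Galacton Star/Emerald II substrate · Measure – beta-arrestin recruitment to APJ as agonist activity, luminescent signal · Benchmarks – DMSO vs Apelin-13 10 nM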
# CXCR6 inh = CXCR6 (human) receptor inhibition | inhibition, % at 20 µM | CHO-K1 PathHunter CXCR6 beta-arrestin, luminescence | 360,000 tested, 0.36% active; in the data active means inhibition above about 34%, passing the limit was not always enough;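 further: antagonist mode with CXCL16 agonist at 10 nM final; 0% = 10 nM CXCL16 with DMSO and 100% = unstimulated wells without agonist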
# Target sequence (O00574 whole entry, looked up): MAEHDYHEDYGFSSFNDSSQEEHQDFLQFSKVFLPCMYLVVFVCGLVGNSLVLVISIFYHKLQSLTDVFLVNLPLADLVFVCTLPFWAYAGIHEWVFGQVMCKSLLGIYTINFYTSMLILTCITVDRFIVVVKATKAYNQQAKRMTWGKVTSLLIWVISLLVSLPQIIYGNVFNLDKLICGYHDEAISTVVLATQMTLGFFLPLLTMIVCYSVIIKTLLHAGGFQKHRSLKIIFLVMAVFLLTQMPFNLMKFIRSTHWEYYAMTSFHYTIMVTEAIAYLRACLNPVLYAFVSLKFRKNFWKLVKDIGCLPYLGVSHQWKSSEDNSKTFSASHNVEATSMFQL
# EBI2 antag = antagonists of human EBI2 receptor; P32249; EBI2 beta-arrestin recruitment, luminescence, 7a,25-OHC stimulated; inhibition, % at 5 µM; 360,000 tested, 0.81% active; in the data active means inhibition above about 38%;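 further: enzyme fragment complementation signal reports receptor beta-arrestin coupling in cells; 0% = agonist plus DMSO wells and 100% = wells without agonist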
# APJ antag = blocks the human apelin receptor APJ; 330,000 tested, 0.32% active; CHO-K1 APJ beta-arrestin complementation, luminescence; inhibition, % at 20 µM; P35414;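 active means inhibition above about 40% at 20 µM, limit read from the data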;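 further: cells challenged with 10 nM apelin-13 agonist together with compound; plate controls were apelin-13 plus DMSO wells for no effect and DMSO wells lacking apelin-13 for full effect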
# CCR6 antag = blocks CCL20-driven beta-arrestin recruitment at human CCR6. P51684. CHO-K1 CCR6 PathHunter beta-arrestin, luminescence, CCL20-stimulated. inhibition, % at 20 µM. 340,000 tested, 0.49% active. AID 493098;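 active means compounds whose inhibition of the agonist-driven luminescence signal at 20 µM reaches about 50%, limit read from the data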;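 further: cells stimulated with CCL20 at 14 nM final; plate controls were DMSO with CCL20 for no effect and DMSO without agonist for full effect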
# EBI2 conf = confirmation of human EBI2 receptor antagonists; AID 651997; EBI2 beta-arrestin luminescence, 7a,25-OHC antagonism; 2,400 tested, 29% active; shares compounds with EBI2 antag; inhibition, % at 5 µM;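 active means inhibition of at least 50%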
# EBI2 ag = EBI2 agonism counter-screen. EBI2-expressing cells, agonist mode, luminescence, 60 min; 0% vehicle, 100% 7α,25-dihydroxycholesterol control. activation, % at 5 µM. 2,400 tested, under 10 active. shares compounds with EBI2 antag;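 active means activation of at least 50%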
# bGal counter = inhibits E. coli beta-galactosidase, counter-screen for EBI2 antagonists. shares compounds with EBI2 antag. purified beta-galactosidase, luminescent Galacton Star, 15 min. inhibition, % at 5 µM. 2,400 tested, 1% active. AID 652176;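 active means replicate-average signal at least 3 plate SD below neutral wells, shown as high inhibition, flagging enzyme-inhibiting false positives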;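 further: 0% = DMSO wells with enzyme and 100% = wells lacking enzyme; higher means stronger loss of beta-gal luminescence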
# * marks the source's active call; other numbers are inactive results; . = no result given. An excerpt weighted towards active compounds, which were near 1.5% of everything screened.
SMILES,APJ agonist,CXCR6 inh,EBI2 antag,APJ antag,CCR6 antag,EBI2 conf,EBI2 ag,bGal counter
O=C(c1ccc2ccccc2c1)N1CCN(c2ccccn2)CC1,-1.9,8.7,56.5*,0.0,3.2,42.3,1.0,8.8
C[C@@H]1CN([C@@H](C)CO)C(=O)c2cc(NS(C)(=O)=O)ccc2O[C@@H](C)CCCCO[C@H]1CN(C)Cc1ccc2c(c1)OCO2,.,6.5,-12.1,.,.,.,.,.
COc1ccccc1N1CCN(C(=O)/C=C/c2ccc(C)cc2)CC1,1.1,-5.9,93.1*,-2.9,18.7,84.8*,1.5,2.5
Cc1ccc2c(CC(=O)N3CCN(S(=O)(=O)c4ccccc4)CC3)coc2c1,-3.6,-3.2,24.4,22.9,-6.3,.,.,.
O=C(CCn1cnc2ccccc21)N/N=C/C=C/c1ccccc1,1.3,-3.9,45.8*,5.8,8.0,52.0*,0.7,5.0
COc1cc2nc(CN3CCC(Cc4ccccc4)CC3)[nH]c(=O)c2cc1OC,-5.2,4.3,45.8*,-7.4,13.9,23.7,0.6,0.2
Clc1ccc(-c2nnc(CSc3nnc(-c4cccs4)n3Cc3ccccc3)o2)cc1,0.8,4.8,88.1*,15.8,8.3,60.0*,0.7,4.5
COc1cc(/C=c2\sc3n(c2=O)C(c2ccccc2)C(c2ccccc2)=NN=3)ccc1O (stereo unspecified),-5.4,35.0,49.5*,21.3,40.8,42.9,-1.2,9.9
CCC1CCc2c(sc(NC(=O)C3c4ccccc4Oc4ccccc43)c2C(N)=O)C1 (stereo unspecified),-2.2,-0.5,5.1,-12.3,3.2,.,.,.
O=S1(=O)CC(O)C(O)CS1 (stereo unspecified),.,-10.8,-9.1,.,.,.,.,.
CCCN(CCC)Cc1cc(=O)oc2cc(OC)ccc12,.,-6.1,5.2,.,.,.,.,.
COc1ccc(C(=O)ON=C(C)c2nccs2)cc1,.,1.2,-2.7,.,.,.,.,.
CC(C)(C)OC(=O)C(Cc1ccc(OC(C)(C)C)cc1)NC(=O)CNC(=O)CNC(=O)OCc1ccccc1 (stereo unspecified),1.9,-3.9,-6.7,4.9,20.7,.,.,.
Cc1ccc(/C=N/NC(=O)CSCc2ccc(Cl)cc2)cc1,-0.8,-3.1,61.5*,11.9,2.5,43.5,-1.1,-20.2
O=C(/C=C/c1cccc(Br)c1)N1CCN(c2ccccn2)CC1,-1.4,6.1,76.9*,4.4,11.0,45.8,0.5,-10.4
Cc1ccc(C)c(N2CCN(C(=O)c3ccc4nsnc4c3)CC2)c1,-4.5,7.2,47.1*,-8.3,11.4,12.6,-0.4,-4.5
C[C@@H](C(=O)Nc1ccc2ccccc2c1)[C@H]1C[C@]1(C)[C@H](NC(=O)c1cnccn1)c1ccccc1,-1.5,3.8,9.6,-4.3,2.4,.,.,.
CCCS(=O)(=O)NC(=O)C1(C)CCN(C(=O)c2ccccc2C(F)(F)F)C1 (stereo unspecified),.,-2.0,-2.6,.,.,.,.,.
Oc1ccc(C[C@H]2CNC(=S)N2CC2CCCN2C[C@H](Cc2ccccc2)N2C[C@H](Cc3ccc(O)cc3)N(CC3CCCCC3)C2=S)cc1 (stereo partly specified),.,9.9,15.1,.,.,.,.,.
CC(C)(C)c1ccc(C(=O)Nc2ccc(O)c3c(=O)cc(-c4cccc(Cl)c4)oc23)cc1,-0.8,10.9,-2.7,5.7,12.4,.,.,.
CC(C)c1ccc(NC(=S)Nc2cccc3ccccc23)cc1,24.1,-8.0,43.5*,-142.3,16.0,4.5,-1.0,-4.9
COC(=O)/C=C1/SC(=Nc2ccc(C)cc2C)NC1=O,-2.3,3.3,71.7*,19.7,8.6,72.5*,0.1,3.1
CCOc1ccc(NC(=S)Nc2cccc3ccccc23)cc1,23.4,-2.9,56.1*,-110.7,2.5,28.9,-1.7,-5.3
O=C1NC[C@H](CCCCN2C[C@H](Cc3ccccc3)N(CCc3ccccc3)C(=O)C2=O)N(CCC2CCCCC2)C1=O,.,-1.3,-7.7,.,.,.,.,.
O=C(Nc1cccc(Cl)c1)c1csc([C@@H]2O[C@H](CO)[C@H](O)[C@H](O)[C@H]2O)n1,.,9.3,14.0,.,.,.,.,.
SMILES,APJ agonist,CXCR6 inh,EBI2 antag,APJ antag,CCR6 antag,EBI2 conf,EBI2 ag,bGal counter
Cc1cc(C)c2cc(C(=O)N3CCC(Cc4ccccc4)CC3)[nH]c2c1,-2.2,3.5,64.4*,-15.8,11.1,41.5,1.8,-9.9
Cn1c(O)c(C2=c3ccccc3=NC2=O)[nH]c1=S,-4.2,33.1,-8.0,8.1,.,.,.,.
COc1ccccc1N1CCN(C(=O)c2cc(-c3ccc(F)cc3)[nH]c2C)CC1,0.9,8.4,95.3*,-5.0,7.0,71.5*,-0.7,-6.0
CNC(=S)Nc1ccc(OC(F)(F)F)cc1,-1.3,-0.3,7.4,0.3,1.1,.,.,.
O=[N+]([O-])c1ccc(NN=Cc2cc(Br)ccc2O)nc1,.,32.2,58.9*,.,66.7*,33.7,-0.7,13.1
Cc1ccc(S(=O)(=O)N2[C@@H](CO)CO[C@H]2CC(=O)c2cccs2)cc1,.,.,-1.4,.,.,.,.,.
Fc1ccc(-c2nc3c4ccccc4ccn3c2Cc2ccccc2)cc1,.,5.3,-8.7,.,.,.,.,.
CC1(C(=O)NCc2cccc3ccccc23)CCN1Cc1ccc(OC(F)(F)F)cc1 (stereo unspecified),.,3.5,0.4,.,.,.,.,.
O=[N+]([O-])c1cc2cccnc2c2ncccc12,0.1,9.5,13.9,-5.1,-6.3,.,.,.
CCc1ccc(CN(Cc2cccnc2)C(=O)/C=C/c2ccc(OC)cc2)cc1,-1.7,10.5,61.9*,-16.9,14.8,26.7,-0.8,-2.8
COc1ccc(CCN2C(=O)C(Oc3ccccc3C)C2c2ccc3c(c2)OCO3)cc1 (stereo unspecified),-2.4,5.9,55.0*,-21.1,16.7,23.7,2.0,2.7
CCc1cc(-c2nc(N)ncc2-c2ccc(Br)cc2)c(O)cc1OC,-0.7,4.4,76.7*,6.7,-6.8,48.3,-0.7,-5.9
COc1ccc(Cl)cc1NC(=S)N(Cc1ccc(C(=O)O)cc1)Cc1ccc(OC)c(OC)c1,3.5,1.3,-0.2,-18.6,-2.0,.,.,.
FC(F)(F)c1ccc(Oc2ccc3cc(Br)ccc3c2)nc1,-1.3,-9.6,83.7*,2.5,7.0,47.6,0.9,6.7
O=C(c1ccc2ccccc2c1)N1CCN(c2ccc(O)cc2)CC1,0.1,5.4,57.0*,-15.2,8.0,26.0,-1.4,-10.8
O=C(NC1CC1)C1=C[C@H](c2coc3ccccc3c2=O)C[C@H](OCc2ccc(CO)cc2)O1,10.2,11.5,-12.1,-13.7,-5.8,.,.,.
CCc1nc2ccc(C(=O)NCCc3ccccn3)cn2c1N(CC)Cc1cccc(Br)c1,.,-2.5,12.2,.,.,.,.,.
O=[N+]([O-])c1c(NCCO)cc(N2CCCCCC2)c2nonc12,-2.8,10.1,-1.0,19.9,20.2,.,.,.

# From PubChem
